According to ChEMBL document CHEMBL5724801, “EUbOPEN Chemogenomics Library - Multiplex” (2024):
“And” between values parts separate entries of the source, which are not always exact repeats. Equal entries are not always repeated.

Test system: HEK-293T
Test: Multiplex assay against HEK293T
Type: toxicity, cell-based
Conditions: human
In short: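 At seeding, live cells were stained with Hoechst33342, BioTracker Green Microtubule Cytoskeleton Dye, MitoTracker Red and Annexin V Alexa Fluor 680. After compound addition they were imaged on a CQ1 microscope at 37°C and 5% CO2, and CellPathfinder machine-learning gating sorted them into Hoechst high-intensity objects or normal cells, with normal cells further split into healthy, pyknosed or fragmented nuclei and pyknosed cells into mitotic or apoptotic. Tubulin, mitochondrial-mass and membrane-permeability phenotypes are given as per cents of cells with healthy nuclei.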

[1] = 12 h, 1 µM, compound concentration 1 uM
[2] = 12 h, 10 µM, compound concentration 10 uM
[3] = 24 h, 1 µM, compound concentration 1 uM
[4] = 24 h, 10 µM, compound concentration 10 uM
[5] = 48 h, 1 µM, compound concentration 1 uM
[6] = 48 h, 10 µM, compound concentration 10 uM

SMILES: COC[C@@H](c1ccc(C(F)(F)F)cc1)N1CCN(C2(C)CCN(C(=O)c3c(C)ncnc3C)CC2)C[C@@H]1C.O=C(O)/C=C\C(=O)O [VICRIVIROC MALEATE]
- Population Apoptotic (%) [1]: 46% and 45%
- Population Fragmented Nuclei (%) [1]: 7%
- Population Healthy Nuclei (%) [1]: 80%
- Population Hoechst High Intensity Objects (%) [1]: 9% and 5%
- Population Membrane Permeable-Phenotype (%) [1]: 0%
- Population Mitochondria Different-Phenotype (%) [1]: 47% and 51%
- Population Mitotic Cells (%) [1]: 53% and 54%
- Population Normal (%) [1]: 90% and 94%
- Population Pyknosed Nuclei (%) [1]: 12% and 11%
- Population Tubulin-Different-Phenotype (%) [1]: 27% and 17%
- Total Cell Count [1]: 406 and 387
- Population Apoptotic (%) [2]: 44% and 62%
- Population Fragmented Nuclei (%) [2]: 6% and 5%
- Population Healthy Nuclei (%) [2]: 75% and 72%
- Population Hoechst High Intensity Objects (%) [2]: 8% and 16%
- Population Membrane Permeable-Phenotype (%) [2]: 0%
- Population Mitochondria Different-Phenotype (%) [2]: 63% and 78%
- Population Mitotic Cells (%) [2]: 55% and 37%
- Population Normal (%) [2]: 91% and 83%
- Population Pyknosed Nuclei (%) [2]: 18% and 21%
- Population Tubulin-Different-Phenotype (%) [2]: 57% and 51%
- Total Cell Count [2]: 315 and 265
- Population Apoptotic (%) [3]: 30% and 31%
- Population Fragmented Nuclei (%) [3]: 9%
- Population Healthy Nuclei (%) [3]: 79% and 82%
- Population Hoechst High Intensity Objects (%) [3]: 6% and 5%
- Population Membrane Permeable-Phenotype (%) [3]: 0% and 1%
- Population Mitochondria Different-Phenotype (%) [3]: 24%
- Population Mitotic Cells (%) [3]: 69% and 68%
- Population Normal (%) [3]: 93% and 94%
- Population Pyknosed Nuclei (%) [3]: 10% and 8%
- Population Tubulin-Different-Phenotype (%) [3]: 21% and 11%
- Total Cell Count [3]: 564 and 515
- Population Apoptotic (%) [4]: 34% and 60%
- Population Fragmented Nuclei (%) [4]: 6% and 10%
- Population Healthy Nuclei (%) [4]: 80% and 77%
- Population Hoechst High Intensity Objects (%) [4]: 6% and 16%
- Population Membrane Permeable-Phenotype (%) [4]: 0%
- Population Mitochondria Different-Phenotype (%) [4]: 53% and 70%
- Population Mitotic Cells (%) [4]: 66% and 39%
- Population Normal (%) [4]: 93% and 83%
- Population Pyknosed Nuclei (%) [4]: 13% and 12%
- Population Tubulin-Different-Phenotype (%) [4]: 49% and 39%
- Total Cell Count [4]: 406 and 310
- Population Apoptotic (%) [5]: 21% and 34%
- Population Fragmented Nuclei (%) [5]: 11% and 13%
- Population Healthy Nuclei (%) [5]: 80% and 81%
- Population Hoechst High Intensity Objects (%) [5]: 2%
- Population Membrane Permeable-Phenotype (%) [5]: 1%
- Population Mitochondria Different-Phenotype (%) [5]: 13% and 11%
- Population Mitotic Cells (%) [5]: 78% and 65%
- Population Normal (%) [5]: 97%
- Population Pyknosed Nuclei (%) [5]: 7% and 5%
- Population Tubulin-Different-Phenotype (%) [5]: 12% and 8%
- Total Cell Count [5]: 930 and 751
- Population Apoptotic (%) [6]: 38% and 53%
- Population Fragmented Nuclei (%) [6]: 12% and 14%
- Population Healthy Nuclei (%) [6]: 75% and 70%
- Population Hoechst High Intensity Objects (%) [6]: 4% and 11%
- Population Membrane Permeable-Phenotype (%) [6]: 0%
- Population Mitochondria Different-Phenotype (%) [6]: 49% and 50%
- Population Mitotic Cells (%) [6]: 61% and 46%
- Population Normal (%) [6]: 95% and 88%
- Population Pyknosed Nuclei (%) [6]: 11% and 15%
- Population Tubulin-Different-Phenotype (%) [6]: 35% and 38%
- Total Cell Count [6]: 559 and 394

SMILES: O=C(NCCNCC(O)COc1ccc(O)cc1)N1CCOCC1.O=C(NCCNCC(O)COc1ccc(O)cc1)N1CCOCC1.O=C(O)/C=C/C(=O)O (configuration not stated) [XAMOTEROL FUMARATE]
- Population Apoptotic (%) [1]: 39% and 60%
- Population Fragmented Nuclei (%) [1]: 5%
- Population Healthy Nuclei (%) [1]: 79% and 76%
- Population Hoechst High Intensity Objects (%) [1]: 4% and 14%
- Population Membrane Permeable-Phenotype (%) [1]: 0%
- Population Mitochondria Different-Phenotype (%) [1]: 39% and 57%
- Population Mitotic Cells (%) [1]: 60% and 39%
- Population Normal (%) [1]: 95% and 85%
- Population Pyknosed Nuclei (%) [1]: 14% and 17%
- Population Tubulin-Different-Phenotype (%) [1]: 26% and 21%
- Total Cell Count [1]: 339 and 271
- Population Apoptotic (%) [2]: 35% and 29%
- Population Fragmented Nuclei (%) [2]: 7% and 4%
- Population Healthy Nuclei (%) [2]: 83% and 86%
- Population Hoechst High Intensity Objects (%) [2]: 6% and 5%
- Population Membrane Permeable-Phenotype (%) [2]: 0%
- Population Mitochondria Different-Phenotype (%) [2]: 39% and 62%
- Population Mitotic Cells (%) [2]: 65% and 70%
- Population Normal (%) [2]: 93% and 94%
- Population Pyknosed Nuclei (%) [2]: 8% and 9%
- Population Tubulin-Different-Phenotype (%) [2]: 19% and 23%
- Total Cell Count [2]: 499 and 406
- Population Apoptotic (%) [3]: 26% and 45%
- Population Fragmented Nuclei (%) [3]: 8% and 9%
- Population Healthy Nuclei (%) [3]: 78% and 80%
- Population Hoechst High Intensity Objects (%) [3]: 6% and 13%
- Population Membrane Permeable-Phenotype (%) [3]: 0%
- Population Mitochondria Different-Phenotype (%) [3]: 18% and 38%
- Population Mitotic Cells (%) [3]: 73% and 54%
- Population Normal (%) [3]: 93% and 86%
- Population Pyknosed Nuclei (%) [3]: 12% and 10%
- Population Tubulin-Different-Phenotype (%) [3]: 17% and 15%
- Total Cell Count [3]: 475 and 366
- Population Apoptotic (%) [4]: 21% and 33%
- Population Fragmented Nuclei (%) [4]: 9% and 7%
- Population Healthy Nuclei (%) [4]: 79% and 85%
- Population Hoechst High Intensity Objects (%) [4]: 5% and 4%
- Population Membrane Permeable-Phenotype (%) [4]: 0%
- Population Mitochondria Different-Phenotype (%) [4]: 25% and 42%
- Population Mitotic Cells (%) [4]: 78% and 66%
- Population Normal (%) [4]: 94% and 95%
- Population Pyknosed Nuclei (%) [4]: 11% and 7%
- Population Tubulin-Different-Phenotype (%) [4]: 12% and 17%
- Total Cell Count [4]: 632 and 542
- Population Apoptotic (%) [5]: 21% and 41%
- Population Fragmented Nuclei (%) [5]: 14% and 11%
- Population Healthy Nuclei (%) [5]: 77% and 81%
- Population Hoechst High Intensity Objects (%) [5]: 2% and 4%
- Population Membrane Permeable-Phenotype (%) [5]: 2% and 0%
- Population Mitochondria Different-Phenotype (%) [5]: 11% and 18%
- Population Mitotic Cells (%) [5]: 78% and 58%
- Population Normal (%) [5]: 97% and 95%
- Population Pyknosed Nuclei (%) [5]: 7% and 6%
- Population Tubulin-Different-Phenotype (%) [5]: 9% and 10%
- Total Cell Count [5]: 918 and 526
- Population Apoptotic (%) [6]: 17% and 25%
- Population Fragmented Nuclei (%) [6]: 15% and 16%
- Population Healthy Nuclei (%) [6]: 79% and 77%
- Population Hoechst High Intensity Objects (%) [6]: 0% and 2%
- Population Membrane Permeable-Phenotype (%) [6]: 1% and 0%
- Population Mitochondria Different-Phenotype (%) [6]: 13% and 16%
- Population Mitotic Cells (%) [6]: 82% and 74%
- Population Normal (%) [6]: 99% and 97%
- Population Pyknosed Nuclei (%) [6]: 5%
- Population Tubulin-Different-Phenotype (%) [6]: 6% and 10%
- Total Cell Count [6]: 1116 and 827
